Assay results taken from ChEMBL document CHEMBL1156156, “Conformationally-restricted amino acid analogues bearing a distal sulfonic acid show selective inhibition of system x(c)(-) over the vesicular glutamate transporter” (Bioorg Med Chem Lett, 2010).

Columns and labels:
[1] = target: T1, Cystine/glutamate transporter (Homo sapiens) (UniProt Q9UPY5); assay: Inhibition of amino acid transport system xc- in human SNB19 cells assessed as [3H]L-glutamate uptake at 500 uM after 24 hrs by liquid scintillation counting; assay type: cell-based; settings: SNB-19
T1 sequence (whole entry): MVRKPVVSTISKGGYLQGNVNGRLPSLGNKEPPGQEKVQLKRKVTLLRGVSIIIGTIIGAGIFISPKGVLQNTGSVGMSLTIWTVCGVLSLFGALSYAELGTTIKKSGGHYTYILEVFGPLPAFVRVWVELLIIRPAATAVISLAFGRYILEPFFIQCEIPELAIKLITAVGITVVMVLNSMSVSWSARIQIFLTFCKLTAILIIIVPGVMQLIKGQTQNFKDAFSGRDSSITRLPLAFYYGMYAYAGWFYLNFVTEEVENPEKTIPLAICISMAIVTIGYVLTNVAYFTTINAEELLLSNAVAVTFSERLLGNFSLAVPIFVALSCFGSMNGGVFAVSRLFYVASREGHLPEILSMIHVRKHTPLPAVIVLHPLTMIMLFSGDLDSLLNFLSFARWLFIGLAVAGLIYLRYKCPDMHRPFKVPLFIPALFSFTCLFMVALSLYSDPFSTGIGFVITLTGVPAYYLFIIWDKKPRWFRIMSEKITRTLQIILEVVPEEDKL
Summary of the method: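 Uptake begun by adding ³H-L-glutamate (100 μM) with inhibitor (500 μM) to the wells and run for 5 min. Wells rinsed three times with 0°C HBHS, and cells lysed in 0.4 M NaOH for 24 h. A 200 μl aliquot was acidified with acetic acid and radioactivity counted against background.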

Rattus norvegicus = organism: Rattus norvegicus; assay: Inhibition of VGLUT in rat brain synaptic vesicles assessed as [3H]L-glutamate uptake at 5 mM after 24 hrs by liquid scintillation counting; assay type: tissue-based
Summary of the method: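 Vesicular uptake used 250 μM L-glutamate as substrate, with inhibitor at 5 mM.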

[2] = target: T2, Cystine/glutamate transporter (Homo sapiens, UniProt Q9UPY5); assay: Inhibition of amino acid transport system xc-
T2 sequence (Q9UPY5 whole entry): T1 sequence (whole entry)
Summary of the method: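 Cells were given 100 μM ³H-L-glutamate plus 500 μM inhibitor, and uptake ran for 5 min. Wells were rinsed three times with 0°C HBHS, and cells were lysed in 0.4 M NaOH for 24 h. Acetic acid was added to a lysate aliquot, and radioactivity was counted against background.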

[3] = Inhibition of VGLUT

SMILES	Drug uptake [1]	Drug uptake (Rattus norvegicus)	IC50 [2]	IC50 [3]
NC(C(=O)O)c1c[nH]cn1 (stereo unspecified)	96%	95%		
Cc1c(C(=O)O)sc(N)c1C(=O)O	57%	44%		
Cc1csc(C(=O)O)c1N	83%	91%		
Cc1cc(C(N)C(=O)O)sc1C (stereo unspecified)	73%	57%		
N[C@@H](CCS(=O)(=O)O)C(=O)O			35 µM	
N[C@@H](Cc1ccc(S(=O)(=O)O)cc1)C(=O)O	90%	131%		
N[C@@H](Cn1oc(=O)[nH]c1=O)C(=O)O [QUISQUALATE]			5 µM	
N[C@H](C(=O)O)c1ccc(C(=O)O)cc1			5 µM	
Cc1cc(-c2ccc(/N=N/c3c(S(=O)(=O)O)cc4cc(S(=O)(=O)O)cc(N)c4c3O)c(C)c2)ccc1/N=N/c1c(S(=O)(=O)O)cc2cc(S(=O)(=O)O)cc(N)c2c1O [TRYPAN BLUE]				0.05 µM
Nc1c(/N=N/c2ccc(-c3ccc(/N=N/c4cc(S(=O)(=O)O)c5ccccc5c4N)cc3)cc2)cc(S(=O)(=O)O)c2ccccc12		31%		
N[C@@H](CS)C(=O)O	22%			
N[C@@H](C(=O)O)c1ccc(S(=O)(=O)O)s1	55%	104%		
N[C@H](C(=O)O)c1ccc(S(=O)(=O)O)cc1	55%	105%		
N[C@H](C(=O)O)c1ccc(S(=O)(=O)O)s1	32%	92%		
NC(C(=O)O)c1ccc(Br)s1 (stereo unspecified)	83%	37%		
NC(C(=O)O)c1ccc(S(=O)(=O)O)s1 (stereo unspecified)	26%	81%		
NC(C(=O)O)c1csc2ccccc12 (stereo unspecified)	53%	31%		
NC(Cc1ccc(Br)cc1S(=O)(=O)O)C(=O)O (stereo unspecified)	83%	77%		
CC(N)(Cc1ccc(S(=O)(=O)O)cc1)C(=O)O (stereo unspecified)	106%	98%		
N[C@@H](COS(=O)(=O)O)C(=O)O			26 µM	
N[C@H](Cc1ccc(S(=O)(=O)O)cc1)C(=O)O	101%	102%		
NC(C(=O)O)c1ccc(-c2cccs2)s1 (stereo unspecified)	69%	53%		
NC(C(=O)O)c1ccc(-c2ccc(C(=O)O)cc2)cc1 (stereo unspecified)	27%	75%		
N[C@@H](C(=O)O)c1ccc(S(=O)(=O)O)cc1	98%	108%		
